Results gathered from unrelated publications.
Lines come from different studies, so protocols differ.
Target: Tyrosine-protein kinase Fyn (FYN, Homo sapiens, UniProt P06241)

| SMILES | effect on | technique | tested at | remaining binding [%] |
| --- | --- | --- | --- | --- |
| C[C@@H]1CCN(c2nccc(-c3cnn4ncccc34)n2)C1 | binding | – | 1 µM | 88 |
| C=CC(=O)N1CCC(C(=O)NCC(=O)N2CCN(c3nc(-c4cnc(N)nc4C(F)F)nc(N4CCOCC4)n3)CC2)CC1 | binding | competition with immobilised ligand | 1 µM | 100 |
| CNC(=O)[C@@H]1CC[C@@H](n2c(-c3ccc4cnccc4c3)nc3ccc(C(=O)NCc4cccc(C(N)=O)c4)cc32)C1 | binding | competition with immobilised ligand | 1 µM | 100 |
| O=C(NCc1ncc(C(F)(F)F)cc1Cl)c1ccc2c(c1)C1(CCS(=O)(=O)CC1)[C@H](C1CC1)N2S(=O)(=O)c1ccc(F)cc1 | cell-free assay | competition with immobilised ligand | 1 µM | 100 |
| CN(C)c1nccc(-c2cnn3ncccc23)n1 | binding | – | 1 µM | 100 |
| Cc1cnc(Nc2ccc(C(=O)N3CCC(N4CCCC4)CC3)cc2)nc1-c1cc2ccccc2s1 | binding | competition with immobilised ligand | 1 µM | 78 |
| CCN1CCN(Cc2ccc(C(=O)Nc3ccc(C)c(Oc4ccc5c(c4)CC(=O)N5)c3)cc2C(F)(F)F)CC1 | binding | competition with immobilised ligand | 1 µM | 90 |
| C[C@@H]1CN(c2cc(-c3n[nH]c4ccc(OC5(C)CC5)cc34)ncn2)C[C@H](C)O1 | cell-free assay | competition with immobilised ligand | 0.1 µM | 100 |
| c1cncc(-c2cccc(Nc3nccc(NC4CCCCC4)n3)c2)c1 | binding | competition with immobilised ligand | 10 µM | 45 |
| c1cnn2ncc(-c3ccnc(N4CCC45COC5)n3)c2c1 | binding | – | 1 µM | 79 |
| CCOCCn1cc(C(=O)Nc2ccc(-n3nc(-c4cccnc4)cc3C(F)(F)F)cn2)ccc1=O | cell-free assay | competition with immobilised ligand | 1 µM | 53 |
| COc1ncc2cc3ccccc3nc2c1C#N | cell-free assay | competition with immobilised ligand | 5 µM | 100 |
| CS(=O)(=O)NCC[C@H](NC(=O)c1cncc2c1cnn2-c1ccc(F)cc1)c1ccnc(S(C)(=O)=O)c1 | cell-free assay | competition with immobilised ligand | 1 µM | 100 |
| O=C(Nc1c[nH]nc1C(=O)NC1CCNCC1)c1cc(F)cc(F)c1 | binding | competition with immobilised ligand | 1 µM | 100 |
| Cc1cnn2ncc(-c3ccnc(N(C)C)n3)c2c1 | binding | – | 1 µM | 98 |
| O=C(NCCCN1CCOCC1)c1ccc(Nc2nccc(-c3cc4ccccc4s3)n2)cc1 | binding | competition with immobilised ligand | 1 µM | 94 |
| Cn1cc(Cl)c2c(Oc3c(F)cc(Nc4cc(Cl)nc(N)n4)cc3F)ccnc21 | cell-free assay | competition with immobilised ligand | 0.1 µM | 80 |
| COc1cnc(Nc2cccc(S(N)(=O)=O)c2)nc1N1CCN(c2ccccc2)CC1 | binding | competition with immobilised ligand | 1 µM | 99 |
| O=C(NCCCN1CCOCC1)c1ccc(Nc2ncc(Cl)c(-c3ccc(Cl)s3)n2)cc1 | binding | competition with immobilised ligand | 1 µM | 100 |
| O=C(O)[C@@H]1[C@@H](Cn2nnc3ccccc3c2=O)CC[C@H]1C(=O)c1ccc(OCCC2CCOCC2)cc1 | cell-free assay | competition with immobilised ligand | 1 µM | 76 |
| N[C@@H]1CCN(c2nccc(-c3cnn4ncccc34)n2)C1 | binding | – | 1 µM | 100 |
